Experimental data taken from ChEMBL document CHEMBL1125728, “Dopamine autoreceptor agonists as potential antipsychotics. 2. (Aminoalkoxy)-4H-1-benzopyran-4-ones” (J Med Chem, 1991).

How the values were obtained:
Rattus norvegicus = experiment: Compound tested for its effective dose to inhibit rat locomotor activity after sc administration of the compound.; format: functional
Procedure, shortened: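 Rats dosed sc, with locomotor activity recorded for 30 min immediately after dosing. ED50 generated from four to five doses using 5–12 animals per dose, reported with ±95% confidence limits.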

D(1A) dopamine receptor = D(1A) dopamine receptor (Rattus norvegicus, UniProt P18901); experiment: Compound was tested for its inhibitory effect on the binding profile in Dopamine receptor D1 using [3H]flupenthixol in rat brain.; format: tissue-based
Sequence of D(1A) dopamine receptor (P18901 whole entry): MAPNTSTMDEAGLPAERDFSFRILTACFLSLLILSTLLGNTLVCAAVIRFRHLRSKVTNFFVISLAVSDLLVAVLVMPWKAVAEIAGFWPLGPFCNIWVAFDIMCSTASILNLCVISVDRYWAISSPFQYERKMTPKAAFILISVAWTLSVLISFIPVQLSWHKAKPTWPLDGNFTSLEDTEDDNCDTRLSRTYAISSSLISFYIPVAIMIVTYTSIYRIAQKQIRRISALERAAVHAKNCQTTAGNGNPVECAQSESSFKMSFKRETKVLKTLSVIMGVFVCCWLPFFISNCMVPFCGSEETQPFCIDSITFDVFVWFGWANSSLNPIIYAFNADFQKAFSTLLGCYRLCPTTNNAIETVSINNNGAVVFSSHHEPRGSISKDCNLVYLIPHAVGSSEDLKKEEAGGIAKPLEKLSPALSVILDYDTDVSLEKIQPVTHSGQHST
Procedure, shortened: (§1)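 Rat brain receptor binding with the stated radioligands. IC50 obtained by nonlinear regression from four to five concentrations. [3H]flupenthixol and [3H]N-propylnorapomorphine values come from four independent determinations each, and the [3H]haloperidol value from two experiments. Remaining ligands were determined once.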

[1] = target: T1, Adrenergic receptor alpha-2 (Rattus norvegicus, UniProt P22086+P19328+P22909); experiment: Compound was tested for its inhibitory effect on the binding profile in Alpha-2 adrenergic receptor using [3H]p-aminoclonidine in rat brain.; format: tissue-based; procedure, shortened: as §1
T1 sequence (P22086 whole entry): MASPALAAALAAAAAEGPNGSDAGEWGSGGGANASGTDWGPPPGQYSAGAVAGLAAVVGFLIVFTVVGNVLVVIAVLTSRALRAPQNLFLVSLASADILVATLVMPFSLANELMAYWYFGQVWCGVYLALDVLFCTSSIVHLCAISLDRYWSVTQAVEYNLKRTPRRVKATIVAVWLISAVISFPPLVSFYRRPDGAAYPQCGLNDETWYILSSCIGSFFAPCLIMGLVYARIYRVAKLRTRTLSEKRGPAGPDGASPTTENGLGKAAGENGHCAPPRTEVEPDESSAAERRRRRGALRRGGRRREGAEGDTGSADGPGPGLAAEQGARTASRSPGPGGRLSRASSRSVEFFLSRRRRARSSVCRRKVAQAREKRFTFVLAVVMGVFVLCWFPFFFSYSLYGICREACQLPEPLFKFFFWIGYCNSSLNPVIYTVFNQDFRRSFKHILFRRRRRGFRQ
T1 sequence (P19328 whole entry): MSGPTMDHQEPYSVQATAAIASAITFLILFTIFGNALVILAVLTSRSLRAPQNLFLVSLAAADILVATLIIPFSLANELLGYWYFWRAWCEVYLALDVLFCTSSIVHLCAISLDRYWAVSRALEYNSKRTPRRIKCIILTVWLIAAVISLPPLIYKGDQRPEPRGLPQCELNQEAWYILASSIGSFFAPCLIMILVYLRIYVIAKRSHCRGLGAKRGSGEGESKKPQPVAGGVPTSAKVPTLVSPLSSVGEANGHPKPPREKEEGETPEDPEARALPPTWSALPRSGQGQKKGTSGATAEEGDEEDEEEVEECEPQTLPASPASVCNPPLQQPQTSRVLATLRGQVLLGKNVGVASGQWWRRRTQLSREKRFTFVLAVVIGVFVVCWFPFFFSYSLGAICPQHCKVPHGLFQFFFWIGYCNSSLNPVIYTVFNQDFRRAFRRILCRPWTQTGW
T1 sequence (P22909 whole entry): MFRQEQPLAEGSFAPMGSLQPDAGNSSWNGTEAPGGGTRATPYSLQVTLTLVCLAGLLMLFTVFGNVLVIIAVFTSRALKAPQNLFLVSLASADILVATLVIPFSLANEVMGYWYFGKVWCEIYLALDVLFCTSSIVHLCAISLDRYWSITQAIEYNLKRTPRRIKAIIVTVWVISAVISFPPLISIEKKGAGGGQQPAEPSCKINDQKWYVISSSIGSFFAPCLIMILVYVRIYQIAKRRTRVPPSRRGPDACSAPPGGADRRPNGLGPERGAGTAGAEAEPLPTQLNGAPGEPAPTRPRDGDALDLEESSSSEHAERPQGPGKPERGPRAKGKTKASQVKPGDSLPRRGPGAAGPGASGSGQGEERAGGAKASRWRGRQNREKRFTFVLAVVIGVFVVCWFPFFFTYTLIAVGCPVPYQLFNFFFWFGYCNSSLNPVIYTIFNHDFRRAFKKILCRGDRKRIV

IC50 (D(1A) dopamine receptor): 21.7 µM
IC50 [1]: 2.6 µM
SMILES: O=c1ccoc2cc(OCCCN3CCN(c4ccccn4)CC3)ccc12
ED50 (Rattus norvegicus): 0.58 mg/kg
